Test results reported in ChEMBL document CHEMBL1140344, “New 2-arylpyrazolo[4,3-c]quinoline derivatives as potent and selective human A3 adenosine receptor antagonists” (J Med Chem, 2005).

Tests used:
Adenosine receptor A2a [1] = molecular target: T1, Adenosine receptor A2a (Homo sapiens, UniProt P29274); assay: Percent inhibition of [3H]ZM-241385 binding to human adenosine 2Aa receptor expressed in CHO cells; (n=3 - 6); format: cell-based; set-up: concentration or dose not given beside the values; conditions: concentration not given here
T1 sequence (P29274 whole entry): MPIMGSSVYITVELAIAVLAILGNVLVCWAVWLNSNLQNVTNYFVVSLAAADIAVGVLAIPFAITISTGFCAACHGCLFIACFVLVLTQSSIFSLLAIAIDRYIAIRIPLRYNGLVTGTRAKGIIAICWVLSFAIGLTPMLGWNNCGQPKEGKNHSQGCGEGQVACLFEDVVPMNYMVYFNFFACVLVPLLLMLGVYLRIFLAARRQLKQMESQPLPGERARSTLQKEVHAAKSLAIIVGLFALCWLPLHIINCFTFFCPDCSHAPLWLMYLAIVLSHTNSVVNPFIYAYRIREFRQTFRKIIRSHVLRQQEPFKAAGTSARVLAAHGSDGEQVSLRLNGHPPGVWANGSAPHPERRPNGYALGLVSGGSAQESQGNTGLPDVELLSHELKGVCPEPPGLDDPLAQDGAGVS

[2] = molecular target: T2, Adenosine receptor A1 (Homo sapiens) (UniProt P30542); assay: Percent inhibition [3H]DPCPX binding to human adenosine A1 receptor expressed in CHO cells; (n=3 - 6); format: cell-based; set-up: concentration or dose not given beside the values; conditions: concentration not given here
T2 sequence (whole entry): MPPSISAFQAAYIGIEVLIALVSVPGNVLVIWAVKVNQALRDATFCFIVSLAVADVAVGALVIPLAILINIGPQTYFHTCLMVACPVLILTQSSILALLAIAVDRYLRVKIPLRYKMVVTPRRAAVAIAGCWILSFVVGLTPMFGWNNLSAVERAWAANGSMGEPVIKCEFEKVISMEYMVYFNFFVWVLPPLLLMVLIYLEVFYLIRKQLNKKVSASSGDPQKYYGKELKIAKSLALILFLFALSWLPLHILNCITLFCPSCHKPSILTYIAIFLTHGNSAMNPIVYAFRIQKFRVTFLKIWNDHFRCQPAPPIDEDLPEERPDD

Adenosine receptor A2b = molecular target: T3, Adenosine receptor A2b (Homo sapiens, UniProt P29275); assay: Inhibition of 100 nM-NECA stimulation of cAMP levels in human adenosine A2b receptor expressing CHO cells; format: cell-based
T3 sequence (P29275 whole entry): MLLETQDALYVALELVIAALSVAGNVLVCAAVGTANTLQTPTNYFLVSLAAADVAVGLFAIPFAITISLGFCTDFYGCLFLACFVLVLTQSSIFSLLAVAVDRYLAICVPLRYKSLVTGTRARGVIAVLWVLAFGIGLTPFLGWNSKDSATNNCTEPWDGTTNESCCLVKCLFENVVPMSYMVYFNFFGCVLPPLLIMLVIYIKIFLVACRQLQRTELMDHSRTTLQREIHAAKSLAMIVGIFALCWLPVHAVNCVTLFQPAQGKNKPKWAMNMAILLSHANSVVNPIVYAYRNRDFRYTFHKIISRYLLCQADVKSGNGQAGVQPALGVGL
Outline: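 CHO cells stably transfected with human A2B receptor, grown in DMEM/F12 with 10% FCS and G418, 37 °C. Cells trypsinised and suspended at 1 × 10⁶ cells/assay in pH 7.4 buffer with 2 IU/ml adenosine deaminase and Ro 20-1724. Preincubated 10 min at 37 °C, then challenged with 100 nM NECA. Stopped with cold 6% TCA. cAMP measured by competitive binding to [³H]cAMP with adrenal binding protein. IC50 from sigmoid nonlinear regression.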

Adenosine receptor A3 [3] = molecular target: T4, Adenosine receptor A3 (Homo sapiens, UniProt P0DMS8); assay: Inhibition of [3H]MRE3008-F20 binding to human adenosine A3 receptor expressed in CHO cells; (n=3 - 6); format: cell-based
T4 sequence (P0DMS8 whole entry): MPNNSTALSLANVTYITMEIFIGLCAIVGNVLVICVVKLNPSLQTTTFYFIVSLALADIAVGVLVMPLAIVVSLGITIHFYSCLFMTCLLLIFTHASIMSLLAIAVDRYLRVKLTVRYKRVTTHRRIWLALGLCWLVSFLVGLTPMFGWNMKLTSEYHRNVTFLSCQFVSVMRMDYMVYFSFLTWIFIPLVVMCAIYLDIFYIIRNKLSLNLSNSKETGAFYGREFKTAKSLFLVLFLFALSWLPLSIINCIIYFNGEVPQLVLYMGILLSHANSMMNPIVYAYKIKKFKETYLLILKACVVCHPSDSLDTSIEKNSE

Adenosine receptor A1 = molecular target: T5, Adenosine receptor A1 (Homo sapiens, UniProt P30542); assay: Inhibition of [3H]DPCPX binding to human adenosine A1 receptor expressed in CHO cells; (n=3 - 6); format: cell-based
T5 sequence (P30542 whole entry): T2 sequence (whole entry)
Outline: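 Membranes from human A1-transfected CHO cells, pretreated with adenosine deaminase 3 IU/ml for 30 min at 37 °C. 50 µg protein incubated 120 min at 25 °C in 50 mM Tris HCl pH 7.4 with 1 nM [³H]DPCPX and 6–8 concentrations of test ligand. Nonspecific binding defined with 10 µM CHA. Separated by GF/B filtration, counted by scintillation. Ki via Cheng–Prusoff.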

[4] = molecular target: T6, Adenosine receptor A2b (Homo sapiens) (UniProt P29275); assay: Percent inhibition of human adenosine A2b receptor expressed in CHO cells; format: cell-based; set-up: concentration or dose not given beside the values; conditions: concentration not given here
T6 sequence (whole entry): T3 sequence (P29275 whole entry)

Adenosine receptor A2a [5] = molecular target: T1, Adenosine receptor A2a; assay: Inhibition of [3H]ZM-241385 binding to human adenosine A2a receptor expressed in CHO cells; (n=3 - 6); format: cell-based
Outline: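 Membranes from human A2A-transfected CHO cells, pretreated with adenosine deaminase. 50 µg protein incubated 60 min at 4 °C in 50 mM Tris HCl, 10 mM MgCl₂, pH 7.4 with [³H]ZM241385 and 6–8 concentrations of test ligand. Nonspecific binding defined with 1 µM ZM241385. Separated by filtration, counted by scintillation. Ki via Cheng–Prusoff.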

Adenosine receptor A3 [6] = molecular target: T4, Adenosine receptor A3; assay: Inhibition of cAMP accumulation in human adenosine A3 receptor assay as inhibition of Cl-IB-MECA; format: functional
[7] = molecular target: T2, Adenosine receptor A1 (Homo sapiens); assay: Percentage inhibition of [3H]DPCPX binding to human adenosine A1 receptor expressed in CHO cells; (n=3 - 6); format: cell-based; conditions: concentration not given here

In the case of `c1ccc(CNc2nc3ccccc3c3nn(-c4ccccc4)cc23)cc1`, the inhibition (Adenosine receptor A2a [1]) is reported as 2%, the inhibition [2] is reported as 4% and the IC50 (Adenosine receptor A2b) is reported as > 1 µM. For the same compound, the Ki (Adenosine receptor A3 [3]) was 0.125 µM, the Ki (Adenosine receptor A1) was > 1 µM and the inhibition [4] was 1%. For the same compound, the Ki (Adenosine receptor A2a [5]) was > 1 µM.

`Oc1nc2ccccc2c2nn(-c3ccc(F)cc3)cc12` was tested, and the inhibition (Adenosine receptor A2a [1]) was 10%, the inhibition [2] was 10% and the IC50 (Adenosine receptor A2b) was > 1 µM. For the same compound, the Ki (Adenosine receptor A3 [3]) was 0.027 µM, the Ki (Adenosine receptor A1) was > 1 µM and the inhibition [4] was 10%. The Ki (Adenosine receptor A2a [5]) was > 1 µM.

With `Cc1ccc(-n2cc3c(=O)[nH]c4ccccc4c3n2)cc1` the IC50 (Adenosine receptor A2b) was > 1 µM, the Ki (Adenosine receptor A1) was > 1 µM and the Ki (Adenosine receptor A2a [5]) was > 1 µM.

In the case of `Sc1nc2ccccc2c2nn(-c3ccccc3)cc12`, the inhibition (Adenosine receptor A2a [1]) is reported as 8%, the inhibition [2] is reported as 14% and the IC50 (Adenosine receptor A2b) is reported as > 1 µM. For the same compound, the Ki (Adenosine receptor A3 [3]) was 0.22 µM, the Ki (Adenosine receptor A1) was > 1 µM and the inhibition [4] was 11%. For the same compound, the Ki (Adenosine receptor A2a [5]) was > 1 µM.

With `Oc1nc2ccccc2c2nn(-c3ccccc3Cl)cc12` the inhibition (Adenosine receptor A2a [1]) was 1%, the inhibition [2] was 3% and the IC50 (Adenosine receptor A2b) was > 1 µM. For the same compound, the Ki (Adenosine receptor A3 [3]) was 0.044 µM, the Ki (Adenosine receptor A1) was > 1 µM and the inhibition [4] was 8%. For the same compound, the Ki (Adenosine receptor A2a [5]) was > 1 µM.

`COc1ccc(-n2cc3c(O)nc4ccccc4c3n2)cc1` was tested, and the inhibition (Adenosine receptor A2a [1]) was 1%, the inhibition [2] was 1% and the IC50 (Adenosine receptor A2b) was > 1 µM. For the same compound, the Ki (Adenosine receptor A3 [3]) was 0.016 µM, the Ki (Adenosine receptor A1) was > 1 µM and the Ki (Adenosine receptor A3 [6]) was 0.042 µM. For the same compound, the inhibition [4] was 2% and the Ki (Adenosine receptor A2a [5]) was > 1 µM.

Work on `Cc1ccc(-n2cc3c(O)nc4ccccc4c3n2)cc1` yielded an inhibition (Adenosine receptor A2a [1]) of 1%, an inhibition [2] of 3% and an inhibition [4] of 2%.

With `CCc1ccc(-n2cc3c(O)nc4ccccc4c3n2)cc1` the inhibition (Adenosine receptor A2a [1]) was 1%, the inhibition [2] was 12% and the inhibition [4] was 13%.

For `CCc1ccc(-n2cc3c(=O)[nH]c4ccccc4c3n2)cc1`, the IC50 (Adenosine receptor A2b) was > 1 µM, the Ki (Adenosine receptor A3 [3]) was 0.157 µM and the Ki (Adenosine receptor A1) was > 1 µM. The Ki (Adenosine receptor A2a [5]) was > 1 µM.

In the case of `c1ccc(-n2cc3cnc4ccccc4c3n2)cc1`, the inhibition (Adenosine receptor A2a [1]) is reported as 3%, the inhibition [2] is reported as 5% and the IC50 (Adenosine receptor A2b) is reported as > 1 µM. The Ki (Adenosine receptor A3 [3]) was 0.212 µM, the Ki (Adenosine receptor A1) was > 1 µM and the inhibition [4] was 1%. The Ki (Adenosine receptor A2a [5]) was > 1 µM.

`Oc1nc2ccccc2c2nn(-c3ccc(Cl)cc3)cc12` was tested, and the inhibition (Adenosine receptor A2a [1]) was 1%, the inhibition [2] was 4% and the IC50 (Adenosine receptor A2b) was > 1 µM. For the same compound, the Ki (Adenosine receptor A3 [3]) was 0.019 µM, the Ki (Adenosine receptor A1) was > 1 µM and the inhibition [4] was 1%. For the same compound, the Ki (Adenosine receptor A2a [5]) was > 1 µM.

For `Oc1nc2ccccc2c2nn(-c3ccccc3)cc12`, the inhibition (Adenosine receptor A2a [1]) was 2%, the IC50 (Adenosine receptor A2b) was > 1 µM and the inhibition [7] was 5%. For the same compound, the Ki (Adenosine receptor A3 [3]) was 0.027 µM, the Ki (Adenosine receptor A1) was > 1 µM and the Ki (Adenosine receptor A3 [6]) was 0.055 µM. The inhibition [4] was 1% and the Ki (Adenosine receptor A2a [5]) was > 1 µM.

In the case of `COc1nc2ccccc2c2nn(-c3ccccc3)cc12`, the inhibition (Adenosine receptor A2a [1]) is reported as 5%, the inhibition [2] is reported as 16% and the IC50 (Adenosine receptor A2b) is reported as > 1 µM. For the same compound, the Ki (Adenosine receptor A3 [3]) was 0.166 µM, the Ki (Adenosine receptor A1) was > 1 µM and the inhibition [4] was 10%. The Ki (Adenosine receptor A2a [5]) was > 1 µM.
